“And” between values parts separate entries of the source, which are not always exact repeats. Identical values can stand only once. Like-named read-outs stand apart in the source and are kept apart here.
Key:
Assay type in all cases: cell-based, Human
HCT-116 cells [1] = experiment: Cell cycle assay by flow cytometry; details: 24 h
HCT-116 = experiment: MTT cytotoxicity assay in normoxia and hypoxia, HCT-116; details: for HCR = hypoxic cytotoxicity ratio IC50 (aerobic)/IC50 (hypoxic): HCT-116; for IC50: Homo sapiens
Summary of the method: (§1)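 MCF-7 and HCT-116 were grown in DMEM; NCI-H460 in RPMI 1640 plus 10 mM HEPES; all media had 10% FBS, pyruvate and 1.5 g/L bicarbonate. Cells were seeded at 20000/well and grown 24 h at 20% O2, 5% CO2, 37 °C. Serial compound concentrations were then given for 24 h in normoxia, or for 6 h hypoxia (3% O2) followed by 18 h normoxia. MTT was read at 545 nm. IC50 came from linear regression of % inhibition versus log concentration, and HCR = IC50 normoxia/IC50 hypoxia.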

[2] = tested on: co-cultured HUVECs and fibroblasts; experiment: In vitro tube formation test; details: 2 μM, 11 days
Summary of the method: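 HUVECs were co-cultured with fibroblasts for 11 days in basal medium, solvent-control medium (0.2% DMSO), or solvent medium with test compound at 2 or 20 μM. Medium ± compound was renewed every 3 days, and suramin served as the kit positive control. HUVECs were stained with anti-CD31, and tube area, length, joints and paths were measured by image analyzer over 5 fields. Quadruplicate wells; mean ± SEM, n=4.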

HCT-116 cells [3] = experiment: ROS analysis by flow cytometry
Summary of the method: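 HCT-116 cells were treated with test compound at 15 or 30 µM in normoxia or hypoxia (24 h per methods; legend states 18 h). They were stained with CM-H2DCFDA for 45 min, collected, and analysed on a FACSCalibur flow cytometer. Fluorescence was normalised to solvent control; mean ± SEM, n=3.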

NCI-H460 = experiment: MTT cytotoxicity assay in normoxia and hypoxia, NCI-H460; details: for IC50: Homo sapiens
Summary of the method: as §1

[4] = tested on: cleaved PARP in HCT-116 cells; experiment: Level of cleaved PARP by flow cytometry; details: HCT-116, hypoxia, 30 µM, 24 h
γ-H2AX in HCT-116 cells = experiment: Level of γ-H2AX by flow cytometry; details: 30 µM, 24 h
[5] = tested on: caspase 3/7 in HCT-116 cells; experiment: Caspase 3/7 activity; details: 30 µM, 24 h
Summary of the method: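 HCT-116 cells were exposed to test compound at 30 µM for 24 h in normoxia or hypoxia. Cells were harvested, washed in PBS, centrifuged (350 g, 5 min) and stained with a FAM-FLICA caspase-3/7 inhibitor kit. Active caspase 3/7 was measured by flow cytometry. Data are mean ± SEM, n=3, compared with solvent control by one-way ANOVA with Tukey post hoc test.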

[6] = tested on: γ-H2AX and cleaved PARP in HCT-116 cells; experiment: Dual-parameter γ-H2AX and cleaved PARP flow cytometry; details: 30 µM, 24 h
MCF-7 = experiment: MTT cytotoxicity assay in normoxia and hypoxia, MCF-7
Summary of the method: as §1

[7] = HCT-116, 24 h, read-out: Cytotoxicity (IC50) HCT-116 N
[8] = HCT-116, read-out: Cytotoxicity (IC50) HCT-116 H
[9] = NCI-H460, 24 h, read-out: Cytotoxicity (IC50) NCI-H460 N
[10] = NCI-H460, read-out: Cytotoxicity (IC50) NCI-H460 H
[11] = HCT-116, read-out: Cytotoxicity (IC50), cell kill under hypoxia

Compound: [O-][n+]1nc(NCCNc2n[n+]([O-])c3ccccc3[n+]2[O-])nc2ccccc21 [Compound 9a, 3-(2-(1-Oxido-1,2,4-benzotriazin-3-yl)aminoethylamino)-1,2,4-benzotriazine-1,4-dioxide]
- G1 (%) (HCT-116 cells [1]; HCT-116, hypoxia, 15 µM): 26.2±3.7%
- G2/M (%) (HCT-116 cells [1]; HCT-116, hypoxia, 15 µM): 31.4% and 31.4±3.2%
- S (%) (HCT-116 cells [1]; HCT-116, hypoxia, 15 µM): 27.3±4.4%
- Sub-G1 (%) (HCT-116 cells [1]; HCT-116, hypoxia, 15 µM): 13.1% and 13.1±1.7%
- G1 (%) (HCT-116 cells [1]; HCT-116, hypoxia, 30 µM): 33.3±2.4%
- G2/M (%) (HCT-116 cells [1]; HCT-116, hypoxia, 30 µM): 16.7% and 16.7±2.5%
- S (%) (HCT-116 cells [1]; HCT-116, hypoxia, 30 µM): 25.8±3.8%
- Sub-G1 (%) (HCT-116 cells [1]; HCT-116, hypoxia, 30 µM): 24.3% and 24.3±2.8%
- G1 (%) (HCT-116 cells [1]; HCT-116, normoxia, 15 µM): 30.9±2.3%
- G2/M (%) (HCT-116 cells [1]; HCT-116, normoxia, 15 µM): 51.0% and 51.0±4.2%
- S (%) (HCT-116 cells [1]; HCT-116, normoxia, 15 µM): 15.0±5.5%
- Sub-G1 (%) (HCT-116 cells [1]; HCT-116, normoxia, 15 µM): 2.7±0.7%
- G1 (%) (HCT-116 cells [1]; HCT-116, normoxia, 30 µM): 24.3±4.1%
- G2/M (%) (HCT-116 cells [1]; HCT-116, normoxia, 30 µM): 58.3% and 58.3±2.8%
- S (%) (HCT-116 cells [1]; HCT-116, normoxia, 30 µM): 12.9±5.2%
- Sub-G1 (%) (HCT-116 cells [1]; HCT-116, normoxia, 30 µM): 3.8% and 3.8±1.7%
- HCR = hypoxic cytotoxicity ratio IC50 (aerobic)/IC50 (hypoxic) (HCT-116): 3.7
- IC50 (HCT-116; [7]): 66.3 ± 16.5 µM
- IC50 (HCT-116; [8]): 18.1 ± 2.6 µM
- reduction of areas, lengths, paths and joints of tube formation [2]: 70-80%
- increase of ROS relative to control medium (HCT-116 cells [3]; HCT-116, hypoxia, 15 µM): 46 fold
- increase of ROS relative to control medium (HCT-116 cells [3]; HCT-116, hypoxia, 30 µM): 60 fold
- increase of ROS relative to control medium (HCT-116 cells [3]; HCT-116, normoxia, 15 µM): 3.4 fold
- increase of ROS relative to control medium (HCT-116 cells [3]; HCT-116, normoxia, 30 µM): 5.8 fold
- IC50 (NCI-H460; [9]): 43.7 ± 12.5 µM
- IC50 (NCI-H460; [10]): 17.5 ± 4.3 µM
- HCR = IC50 (aerobic)/IC50 (hypoxia) (NCI-H460; NCI-H460): 2.5
- cleaved PARP [4]: ~45%
- expression of γ-H2AX (γ-H2AX in HCT-116 cells; HCT-116, hypoxia, solvent control 4%): around 30%
- effect on expression of γ-H2AX (γ-H2AX in HCT-116 cells; HCT-116, normoxia): no significant effect
- level of active caspase 3/7 ([5]; HCT-116, hypoxia, solvent control 7%): ~55%
- effect on level of active caspase 3/7 ([5]; HCT-116, normoxia): no apparent effect
- cells expressing both γ-H2AX and cleaved PARP (upper right quadrant) ([6]; HCT-116, hypoxia): approximately 11%
- cells expressing both γ-H2AX and cleaved PARP (upper right quadrant) ([6]; HCT-116, normoxia): 0.1%
- HCR = IC50 (aerobic)/IC50 (hypoxia) (MCF-7): > 6.0

Compound: NCCCCCCCNc1n[n+]([O-])c2ccccc2[n+]1[O-] [Compound 8f, N^1-(1,4-Dioxido-1,2,4-benzotriazine-3-yl)-1,7-heptanediamine]
- HCR = hypoxic cytotoxicity ratio IC50 (aerobic)/IC50 (hypoxic) (HCT-116): 1.9
- IC50 (HCT-116; [7]): 78.3 ± 4.9 µM
- IC50 (HCT-116; [8]): 40.8 ± 4.3 µM
- IC50 (HCT-116; [11]): 40.8 µM
- IC50 (NCI-H460; [9]): 79.4 ± 22.6 µM
- IC50 (NCI-H460; [10]): 42.8 ± 8.3 µM

Compound: [O-][n+]1nc(NCCCCCCCNc2n[n+]([O-])c3ccccc3[n+]2[O-])nc2ccccc21 [Compound 9f, 3-(7-(1-Oxido-1,2,4-benzotriazin-1-ium-3-yl)aminoheptylamino)-1,2,4-benzotriazine-1,4-dioxide]
- IC50 (HCT-116; [7]): > 30 µM
- IC50 (HCT-116; [8]): > 30 µM
- IC50 (NCI-H460; [9]): > 30 µM
- IC50 (NCI-H460; [10]): > 30 µM

Compound: NCCCCCCCCNc1n[n+]([O-])c2ccccc2[n+]1[O-] [Compound 8g, N^1-(1,4-Dioxido-1,2,4-benzotriazine-3-yl)-1,8-octanediamine]
- HCR = hypoxic cytotoxicity ratio IC50 (aerobic)/IC50 (hypoxic) (HCT-116): 2.2
- IC50 (HCT-116; [7]): 97 ± 8.7 µM
- IC50 (HCT-116; [8]): 44.8 ± 6 µM
- IC50 (HCT-116; [11]): 44.8 µM
- reduction of areas, lengths, paths and joints of tube formation [2]: 31-40%
- IC50 (NCI-H460; [9]): 82.7 ± 20.4 µM
- IC50 (NCI-H460; [10]): 45.8 ± 6.1 µM

Compound: [O-][n+]1nc(NCCCCCCNc2n[n+]([O-])c3ccccc3[n+]2[O-])nc2ccccc21 [Compound 9e, 3-(6-(1-Oxido-1,2,4-benzotriazin-1-ium-3-yl)aminohexylamino)-1,2,4-benzotriazine-1,4-dioxide]
- IC50 (HCT-116; [7]): > 30 µM
- IC50 (HCT-116; [8]): > 30 µM
- IC50 (NCI-H460; [9]): > 30 µM
- IC50 (NCI-H460; [10]): > 30 µM

Compound: NCCNc1n[n+]([O-])c2ccccc2[n+]1[O-] [Compound 8a, N^1-(1,4-Dioxido-1,2,4-benzotriazine-3-yl)-1,2-ethanediamine]
- HCR = hypoxic cytotoxicity ratio IC50 (aerobic)/IC50 (hypoxic) (HCT-116): 1.8
- IC50 (HCT-116; [7]): 40.3 ± 14.6 µM
- IC50 (HCT-116; [8]): 22.4 ± 9.7 µM
- IC50 (HCT-116; [11]): 22.4 µM
- IC50 (NCI-H460; [9]): 18.7 ± 2.7 µM
- IC50 (NCI-H460; [10]): 10.1 ± 3.7 µM

Compound: NCCCCCNc1n[n+]([O-])c2ccccc2[n+]1[O-] [Compound 8d, N^1-(1,4-Dioxido-1,2,4-benzotriazine-3-yl)-1,5-pentanediamine]
- HCR = hypoxic cytotoxicity ratio IC50 (aerobic)/IC50 (hypoxic) (HCT-116): 1.7
- IC50 (HCT-116; [7]): 93.7 ± 20 µM
- IC50 (HCT-116; [8]): 55.3 ± 7.5 µM
- IC50 (HCT-116; [11]): 55.3 µM
- IC50 (NCI-H460; [9]): 101 ± 38.9 µM
- IC50 (NCI-H460; [10]): 83.4 ± 33.8 µM
